Screening data deposited in PubChem by The Scripps Research Institute Molecular Screening Center.
The list is not random: actives were taken first. Their share in the collection is about 2.4%.
S1P4 antag: human S1P4 receptor antagonism; O95977; S1P4-expressing cells, antagonist mode, reporter read-out; inhibition, % at 4.98 µM; actives 0.26% (n = 220,000); AID 1510; in the data active = inhibition above about 29%;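 also: 0% = wells stimulated with agonist and 100% = vehicle wells without agonist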
NPY1 pot ag: potentiates or activates human NPY-Y1 receptor; P25929; NPY-Y1 expressing cells, potentiator/agonist activation; activation, % at 3.6 µM; actives 0.37% (n = 220,000); in the data active = activation above about 33%, passing the limit was not always enough;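 also: cells stimulated with NPY at EC10 then isoproterenol at EC100; 0% = low agonist plus stimulus and 100% = saturating agonist plus stimulus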
Target sequence (P25929 whole entry, looked up): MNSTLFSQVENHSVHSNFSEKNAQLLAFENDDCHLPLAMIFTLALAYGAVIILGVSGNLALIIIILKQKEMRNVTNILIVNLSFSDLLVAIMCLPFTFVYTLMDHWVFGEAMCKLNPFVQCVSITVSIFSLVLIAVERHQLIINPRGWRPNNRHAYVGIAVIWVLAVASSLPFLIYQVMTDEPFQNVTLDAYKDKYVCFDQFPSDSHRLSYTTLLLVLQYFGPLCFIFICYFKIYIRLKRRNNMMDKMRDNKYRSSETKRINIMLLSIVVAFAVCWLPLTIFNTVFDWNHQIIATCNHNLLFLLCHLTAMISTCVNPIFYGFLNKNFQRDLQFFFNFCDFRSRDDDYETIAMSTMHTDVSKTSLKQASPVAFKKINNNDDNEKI
NPY2 pot ag: potentiates or activates human NPY-Y2 receptor | cells expressing NPY-Y2, potentiator/agonist read-out | activation, % at 3.6 µM | actives 0.45% (n = 220,000); in the data active = activation above about 27%;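 also: cells stimulated with NPY near EC25 plus isoproterenol at EC100; 0% = vehicle plus submaximal agonist and 100% = vehicle plus saturating agonist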
NPY Y1 blocker: blocks the human neuropeptide Y Y1 receptor; P25929; inhibition, % at 3.6 µM; HEK293-CNG Y1 cells, membrane potential fluorescence; NPY at EC95, then isoproterenol; actives 1% (n = 200,000);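 active = inhibition above the campaign mean inhibition of all tested compounds plus 3 SD, cut at about 20% in these data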;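 also: 0% = DMSO wells given NPY plus isoproterenol and 100% = isoproterenol alone without NPY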
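Material: HEK293 Y1/CNG channel cell line; also added: NPY (25 nM), isoproterenol (1 µM), Ro 20-1724 (25 µM); doses: one concentration, 3.6 µM, in 0.4% DMSO; schedule: compound incubation 1 h at room temperature, readout 45 min post-stimulation; technique: membrane potential fluorescence; measure: fluorescence ratio normalized to % inhibition between controls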
S1P4 ag: activates the human S1P4 receptor | O95977 | S1P4-expressing cell line, agonist reporter assay | activation, % at 4.98 µM | actives 0.35% (n = 220,000); in the data active = activation above about 11%;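 also: 0% = DMSO vehicle and 100% = reference agonist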
NPY-Y2 antag: blocks the human neuropeptide Y Y2 receptor; P49146; actives 0.99% (n = 140,000); NPY-Y2 expressing cells, antagonist mode; AID 793; inhibition, % at 2.7 µM; in the data active = inhibition above about 17%;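 also: 0% = vehicle with agonist challenge and 100% = reference antagonist with challenge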
* = called active by the depositor; nt = no result given.

SMILES | S1P4 antag | NPY1 pot ag | NPY2 pot ag | NPY Y1 blocker | S1P4 ag | NPY-Y2 antag
CCOC(=O)c1c(NC(=O)CN(CC)CC)sc2c1CCN(C(=O)OCC)C2 | -20 | -26 | -4 | 23* | 0 | 30*
CN(C(=O)COC(=O)c1nc(-c2ccccc2)n(-c2ccccc2)n1)C1CCS(=O)(=O)C1 (configuration not stated) | 3 | -24 | -1 | 4 | -1 | 1
COc1cccc(CN2CCC(N(CCc3ccccc3)Cc3ccccc3)CC2)c1OC | 2 | -30 | -1 | 35* | -1 | 31*
COc1ccc(N2CCN(c3oc(COc4ccc(Cl)cc4Cl)nc3C#N)CC2)cc1 | 5 | -51 | -16 | 52* | 2 | 11
Cc1ccc(C(C(=O)NC2CCCCC2)N(Cc2ccco2)C(=O)C2COc3ccccc3O2)o1 (configuration not stated) | -5 | 5 | 4 | 28* | -1 | 20*
O=C(C[n+]1ccc(/C=N/O)cc1)N1CCCCC1 | -20 | 5 | -27 | nt | 2 | nt
C#CC[N+]1(CC#Cc2ccc(C)cc2)CCCCC1 | -22 | -5 | 9 | 6 | 0 | 3
CCOc1ccc(N2C(=O)/C(=C\c3ccccc3OC)S(=O)(=O)C2c2cccc([N+](=O)[O-])c2)cc1 (configuration not stated) | -8 | -4 | 14 | -2 | 1 | 0
OCCNCc1cc(Br)ccc1OCc1ccc(Cl)cc1Cl | -13 | -94 | -47 | 43* | 0 | 28*
Cc1ccc(N(NC(=O)C(O)(c2ccccc2)c2ccccc2)C(=O)CCl)cc1 | -3 | 14 | 9 | 12 | 0 | 11
Cc1cccc(C(=O)Nc2ccc(NC(=O)Cc3ccc(Cl)cc3)cc2)c1 | -14 | -9 | -1 | 6 | 3 | 2
CC(C)(C)OC(=O)COc1cc(OCC(=O)OC(C)(C)C)c2c(=O)cc(-c3ccccc3)oc2c1 | 3 | -31 | -30 | 46* | 1 | 33*
O=C(/C=C/c1cccc([N+](=O)[O-])c1)Nn1c(-c2ccccc2F)nc2ccccc2c1=O | 4 | -89 | -19 | 46* | 0 | 66*
COc1ccc(-c2nc(C#N)c(NCc3cccnc3)o2)cc1OC | 8 | -6 | 1 | 8 | -1 | 0
CCOCCCn1c(=NC(=O)c2ccc(OC)c(OC)c2)c(C#N)cc2c(=O)n3cccc(C)c3nc21 | -2 | -20 | 11 | -4 | 1 | 2
Cc1ccc(-n2c(-c3ccc(Br)cc3)c[n+]3c2CCc2ccc4cccnc4c2-3)cc1 | -8 | -74 | -29 | 54* | -2 | 70*
O=c1oc(-c2ccccc2[N+](=O)[O-])nc2ccccc12 | -14 | 8 | -4 | 1 | 0 | 1
O=C1C2C3C=CC(CO)(O3)C2C(=O)N1c1ccccc1-c1ccccc1 (configuration not stated) | 31* | -3 | 1 | 4 | -2 | 0
CCCCNc1cc(C)nc(NCc2ccccc2)n1 | 7 | -36 | 0 | 31* | 1 | 29*
Cc1cccc2c(=O)c(C(=O)N3CCCCCC3)c[nH]c12 | 3 | -77 | -39 | 21* | -1 | 22*
CC(=O)N=c1n(C)c2ccccc2n1CCOc1ccccc1 | 1 | 6 | 2 | -2 | -2 | 3
CCSc1nnc([C@H](Cc2ccccc2)NC(=O)OC(C)(C)C)o1 | -12 | -12 | -3 | 7 | 3 | 0
Cc1ccccc1NC(=O)COC(=O)c1ccc(S(C)(=O)=O)c([N+](=O)[O-])c1 | 13 | 18 | 22 | -5 | -2 | nt
O=C(N[C@@H](Cc1c[nH]c2ccccc12)C(=O)O)c1ccc(Cl)cc1 | 1 | 11 | -2 | 1 | 0 | nt
CCOC(=O)N1CCN(CC(O)COc2cc(C)ccc2C(C)C)CC1 (configuration not stated) | -2 | 92* | 81* | -13 | -1 | 0
SMILES | S1P4 antag | NPY1 pot ag | NPY2 pot ag | NPY Y1 blocker | S1P4 ag | NPY-Y2 antag
CCOC(=O)C1(CCOc2ccccc2)CCN(Cc2cc(OC)c3c(c2)OCO3)CC1 | 0 | -28 | -40 | 14 | -1 | nt
Cc1nc(N2CCOCC2)c2oc3ccccc3c2n1 | -7 | -8 | 1 | 5 | 0 | -2
CCCCC(=O)Nc1nc2c(OC)cc([N+](=O)[O-])cc2s1 | -7 | 39* | 33* | -11 | 2 | nt
O=C(NC1CCCCC1)C(c1ccc(F)cc1)N(Cc1ccco1)C(=O)Cn1nnc2ccccc21 (configuration not stated) | 1 | -17 | 1 | 23* | -1 | 36*
Cc1ccccc1NC(=O)c1ccc(CN2CCC(Cc3ccccc3)CC2)cc1 | -8 | 20 | 38* | 6 | -2 | 13
CN1CCC(NC(=S)Nc2cccc([N+](=O)[O-])c2)CC1 | -3 | 11 | 9 | 2 | 2 | nt
Cc1nc(SCC(=O)c2ccc(F)c(F)c2)[nH]c(=O)c1Oc1ccc(F)cc1 | 6 | -20 | -11 | nt | 0 | nt
OC(COc1cccc2ccccc12)CN1CCN(c2ccc(Cl)cc2)CC1 (configuration not stated) | 4 | -23 | -31 | nt | 0 | nt
COc1ccc(CCNC(=O)c2ccc3ccccc3n2)cc1OC | -12 | 3 | -19 | 20* | -1 | nt
C/C(=N\NC(=O)c1nn(C)cc1Br)c1cccc(NC(=O)C(C)(C)C)c1 | -18 | 103* | 41* | -8 | -1 | 1
CCOC(=O)CSc1ccc(C(=O)Nc2ccc(OC)cc2)cn1 | 1 | 75* | 37* | -4 | -3 | nt
CCN(CC)c1ccc2c(C)c(-c3ccc(N)cc3)c(=O)oc2c1 | -3 | 22 | 9 | -1 | 4 | 0
CCCc1[nH][nH]c(=O)c1C(c1cccc(Cl)c1)C(C#N)C#N (configuration not stated) | -5 | -29 | -8 | 50* | -2 | 58*
CCNC(=S)N(CCc1ccccc1C)Cc1cc2cc(OC)c(OC)cc2[nH]c1=O | -10 | 9 | 5 | 0 | 1 | -1
N#Cc1c(NCCN)nc(-c2ccco2)c2c1CCCC2 | -5 | -108 | -59 | 44* | 1 | 22*
Cc1cc(N2CCCC(C(=O)Nc3cccc(Cl)c3)C2)n2ncnc2n1 (configuration not stated) | 11 | -1 | -20 | 1 | 1 | nt
CC(C)(c1ccccc1)c1ccc(OCC(O)CNC2CCN(Cc3ccccc3)CC2)cc1 (configuration not stated) | -6 | -25 | -8 | 21* | 0 | nt
Cc1ccccc1CN1CCSc2sccc2C1=O | -6 | 15 | 14 | 2 | -1 | nt
NC(=O)C1=NOC(CNc2ncc(C(F)(F)F)cc2Cl)C1 (configuration not stated) | -9 | 0 | 8 | -8 | 0 | -1
CC1CC(=O)NN=C1c1ccc(N)c([N+](=O)[O-])c1 (configuration not stated) | -16 | -69 | -18 | 65* | 1 | 78*
COc1cc2cc(CN(Cc3cccnc3)C(=O)Nc3ccccc3F)c(=O)[nH]c2cc1OC | -7 | 10 | -3 | 5 | 0 | nt
C=CCn1c(SCC(=O)N(CC)C2CCS(=O)(=O)C2)nc2ccccc2c1=O (configuration not stated) | -12 | 12 | 6 | nt | 1 | nt
